Results collected from several papers.
Observed: metabolic stability
Host: mouse
Medium: liver microsomes

CC(C)(C)OC(=O)N1CCC(Oc2ccc3c(=O)c4c(F)cc(Cl)cc4[nH]c3c2)CC1 — microsomal CLint (1 µM; pH 7.4): 12.5 µL/min/mg
CC1(C(F)F)NC(=O)N(c2ccc(F)c(C(F)(F)F)c2)C1=O (stereo not drawn) — microsomal CLint: < 7 µL/min/mg
CC(C)n1ncc2c(C(=O)NCC(C)(C)N(C)C)cc(C3CC3)nc21 — microsomal CLint: 30.4 µL/min/mg
COc1ccc(Cn2cc(CO[C@@H]3O[C@H]4[C@H](OC[C@H]4O)[C@H]3O)nn2)cc1 — microsomal CLint: < 14.4 µL/min/mg
Cc1[nH]c(C)c(S(=O)(=O)Nc2ccc(C(F)(F)F)c(Cl)c2)c1C(=O)N1CCC(F)(F)C1 — microsomal CLint: 59 µL/min/mg
CC(C)n1ncc2c(C(=O)NCC3(C)CNC3)cc(C3CC3)nc21 — microsomal CLint: < 9.6 µL/min/mg
CC1(C(F)(F)F)NC(=O)N(c2ccc(F)c(C(F)(F)F)c2)C1=O (stereo not drawn) — microsomal CLint: < 7 µL/min/mg
CNCCNC(=O)c1cc(C(C)C)nc2c1cnn2C(C)C — microsomal CLint: 175 µL/min/mg
CCS(=O)(=O)N1CCC2(CC1)NC(=O)N(c1ccc(F)c(C(F)(F)F)c1)C2=O — microsomal CLint: < 7 µL/min/mg
CC(C)n1ncc2c(C(=O)NC(C)(C)CN)cc(C3CC3)nc21 — microsomal CLint: 19.1 µL/min/mg
O=c1c2ccc(OCc3cccc(OC(F)(F)F)c3)cc2[nH]c2cc(F)cc(Cl)c12 — microsomal CLint (1 µM; pH 7.4): 7.26 µL/min/mg
CCN(CC)CCNC(=O)c1c(C)[nH]c(/C=C2\C(=O)Nc3ccc(F)cc32)c1C — microsomal CLint: 41 µL/min/mg
Cc1cc(N2C(=O)NC(C)(C)C2=O)cc(C(F)(F)F)n1 — microsomal CLint: 19 µL/min/mg
CCCN(CCC)CCNc1ccc2c(=O)c3c([nH]c2c1)CCCC3 — microsomal CLint (1 µM; pH 7.4): 81.9 µL/min/mg
CC1(C)NC(=O)N(c2ccc(F)c(OC(F)(F)F)c2)C1=O — microsomal CLint: < 7 µL/min/mg
O=c1c2c([nH]c3cc(OCc4ccc(OC(F)(F)F)cc4)ccc13)CCCC2 — microsomal CLint (1 µM; pH 7.4): 19.7 µL/min/mg
CC1(C)NC(=O)N(c2ccc3c(c2)OC(F)(F)O3)C1=O — microsomal CLint: < 7 µL/min/mg
CCN(CC)CCCOc1ccc2c(=O)c3c([nH]c2c1)CCCC3 — microsomal CLint (1 µM; pH 7.4): 7.94 µL/min/mg
